The list is not random: actives were taken first. Their share in the collection is about 1.8%.
M4 PAM = human M4 muscarinic receptor positive allosteric modulators, primary screen, CHO-K1 cells, Fluo-8 calcium fluorescence; CHO-K1 hM4/Gqi5, ACh EC20; 0% = ACh EC20, 100% = maximal ACh; activation, % at 3 µM; actives 0.4% (n = 360,000);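 active = activation above its plate's cutoff, the mean activation of sample wells plus 3 SD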
CHRM5 antagonist = human M5 muscarinic receptor antagonists, primary screen, CHO cells, Fluo-8 calcium fluorescence; Muscarinic acetylcholine receptor M5 (Homo sapiens), P08912; CHO-hM5 cells, ACh EC80; inhibition, % at 3 µM; actives 0.59% (n = 360,000); AID 624040, 2012;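 active = inhibition above a per-plate cutoff, the mean of that plate's test compounds plus 3 SD, cut at about 27% in these data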;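 also: 0% = acetylcholine EC80 with DMSO and 100% = DMSO without agonist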
Target sequence (P08912 whole entry, looked up): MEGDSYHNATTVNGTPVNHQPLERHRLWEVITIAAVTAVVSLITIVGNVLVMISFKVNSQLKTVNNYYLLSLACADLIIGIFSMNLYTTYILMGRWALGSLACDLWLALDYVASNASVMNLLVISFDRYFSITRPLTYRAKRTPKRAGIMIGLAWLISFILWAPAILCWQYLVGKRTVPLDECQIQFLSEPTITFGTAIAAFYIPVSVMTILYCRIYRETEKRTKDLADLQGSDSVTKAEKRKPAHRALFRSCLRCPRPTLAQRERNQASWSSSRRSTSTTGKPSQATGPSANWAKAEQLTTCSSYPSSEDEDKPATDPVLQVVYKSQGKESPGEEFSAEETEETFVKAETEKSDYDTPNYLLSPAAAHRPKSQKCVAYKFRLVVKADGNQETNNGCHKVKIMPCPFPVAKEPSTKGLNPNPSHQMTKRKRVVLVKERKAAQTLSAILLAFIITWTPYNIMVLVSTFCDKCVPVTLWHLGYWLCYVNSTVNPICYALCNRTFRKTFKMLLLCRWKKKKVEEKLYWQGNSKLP
M4 antag = human M4 muscarinic receptor antagonists, primary screen, CHO cells, Fluo-8 calcium fluorescence; Muscarinic acetylcholine receptor M4 (Homo sapiens), P08173; actives 0.73% (n = 360,000); CHO-hM4 cells, ACh EC80; inhibition, % at 3 µM;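 active = inhibition above its plate's cutoff, the mean inhibition of sample wells plus 3 SD, cut at about 27% in these data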;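 also: 0% = acetylcholine EC80 with DMSO and 100% = DMSO without agonist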
CHRM5 PAM = human M5 muscarinic receptor positive allosteric modulators, primary screen, CHO-K1 cells, Fluo-8 calcium fluorescence. Muscarinic acetylcholine receptor M5 (Homo sapiens), P08912. CHO-K1 hM5, ACh EC20 PAM; 0% = ACh EC20, 100% = ACh EC100. activation, % at 3 µM. actives 0.3% (n = 360,000);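 active = activation above the run cutoff, the mean activation of all test compounds plus 3 SD, cut at about 18% in these data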
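Measured by: Fluo-8 calcium fluorescence; material: human M5 receptor in CHO-K1 cells; schedule: Post-acetylcholine fluorescence recording 140 s; benchmarks: low control EC20 acetylcholine (0%), high control EC100 acetylcholine (100%); read-out: Max/basal fluorescence ratio as % of EC20–EC100 ACh window; compound: single dose, 3 µM nominal final test concentration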
M5 ag = human M5 muscarinic receptor agonists, primary screen, CHO-K1 cells, Fluo-8 calcium fluorescence; CHO-K1 hM5 cells; 0% DMSO wells, 100% maximal acetylcholine response; activation, % at 3 µM; AID 624037, 2012; actives 0.19% (n = 360,000); Muscarinic acetylcholine receptor M5 (Homo sapiens), P08912;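 active = activation above the run's mean over test compounds plus 3 SD, cut at about 23% in these data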;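 also: signal is peak over basal fluorescence ratio across the kinetic read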
CHRM4 agonist = human M4 muscarinic receptor agonists, primary screen, CHO-K1 cells, Fluo-8 calcium fluorescence; CHO-K1 hM4/Gqi5; vehicle 0%, full acetylcholine response 100%; actives 0.14% (n = 360,000); Muscarinic acetylcholine receptor M4 (Homo sapiens), P08173; activation, % at 3 µM;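 active = activation above the run mean over all test wells plus 3 SD, cut at about 32% in these data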;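 also: peak over basal fluorescence ratio per well then scaled between controls; 0% = DMSO wells and 100% = acetylcholine at EC100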
The depositor's hits bear a star.

SMILES | M4 PAM | CHRM5 antagonist | M4 antag | CHRM5 PAM | M5 ag | CHRM4 agonist
CCCCCCCCn1ccc(=N)cc1 | -3 | -26 | -12 | 20* | -13 | 0
O=C(CCNS(=O)(=O)c1ccccc1)NCC1CCCCC1 | 21* | 2 | 0 | -4 | 2 | 1
O=C(NCC(=O)N(CC1CCCO1)C(C(=O)NC1CCCC1)c1cccnc1)c1ccco1 (centres undefined) | 17 | -13 | 5 | 23* | 8 | 1
C=CC[C@@H](CC(=O)N(CCO)Cc1ccccc1)C(=O)NC[C@H](OC(=O)[C@@H](CC=C)Cc1ccc(F)cc1)c1ccccc1 | -10 | 13 | 30* | -39 | 1 | 27
COc1ccc(NC(=O)C(c2cc3ccccc3o2)n2c(=O)c(-c3cc4ccccc4[nH]3)nc3ccccc32)cc1 (centres undefined) | 2 | 4 | 9 | 2 | 3 | 1
CCOC(=O)N1CCN(c2c(NCc3ccccc3Cl)c(=O)c2=O)CC1 | -2 | -3 | 1 | 11 | 3 | -1
CCOC(=O)C1=C[C@@H](C2CCCC2)N(S(=O)(=O)c2ccc([N+](=O)[O-])cc2)[C@H]1c1ccccc1 | -18 | 7 | 39* | -10 | 2 | 6
Cc1nc2cc3c(cc2c(C)c1C(=O)OC(C)C)OCO3 | -2 | 13 | 2 | -5 | -1 | 2
CN(C(=O)c1ccc(NC(=O)Cc2ccc(NC(=O)C3CCN(C(=O)C4CC4)CC3)cc2)cc1)C1CCCC1 | 20* | -1 | -21 | -5 | -1 | 0
O=C(C1CCN(S(=O)(=O)c2cccs2)CC1)N1CCCC(C(F)(F)F)C1 (centres undefined) | 9 | 2 | 0 | -3 | -2 | 2
Nc1ccc(S(=O)(=O)N2CCc3ccccc32)cc1 | -2 | 7 | 12 | -1 | -2 | 1
CC(Sc1ccccc1)C(=O)NNC(=O)c1ccncc1 (centres undefined) | 13 | 2 | -25 | -1 | -2 | 1
O=C(Cc1ccc(NC2=NC3CS(=O)(=O)CC3S2)cc1)NCc1ccccc1 (centres undefined) | -2 | 1 | 9 | 2 | 2 | 1
CCOc1cc(S(=O)(=O)NCc2ccncc2)ccc1Cl | -16 | 60* | 36* | -15 | 5 | 23
Cc1ccc2c(Cl)cc(Cl)c(OCC(=O)NCCc3ccccn3)c2n1 | -1 | 5 | 77* | 4 | -1 | 4
CCCN1C=CC(=CC=C(C#N)C#N)C=C1 | -11 | 23 | 17 | -15 | 31* | 25
CCOc1cc(/C=N/NC(=O)c2ccc3c(c2)OCCO3)cc(Br)c1O | 1 | 6 | 3 | -3 | -1 | 7
CCn1cc(C(=O)NCc2ccco2)c(=O)c2ccc(C)nc21 | 19* | -10 | -22 | 13 | -1 | 1
O=C1CSC(c2ccccc2)N1c1ccc([N+](=O)[O-])cc1 (centres undefined) | -14 | 19 | 33* | -15 | -22 | 0
O=C(O)c1cccc(N2C(=O)CSC2c2c(F)cccc2Cl)c1 (centres undefined) | -1 | -1 | 6 | 6 | 1 | 0
CN(C)CCC(c1ccccc1)c1ccccn1 (centres undefined) | -9 | 15 | 14 | -17 | -1 | 1
COc1ccc(CC(=O)Nc2c(C(=O)N3CCN(c4ncccn4)CC3)oc3ccccc23)cc1 | -6 | 11 | 4 | -2 | 0 | 7
Cc1ccc(Nc2nc(N)nc(CSC(=S)N3CCOCC3)n2)cc1 | -2 | 0 | -5 | 0 | 0 | 0
CC1CCCC/C1=N\NS(=O)(=O)c1ccc(Br)cc1 (centres undefined) | 7 | 3 | -6 | 6 | -4 | 0
